Activity calls are given as the source filed them. The rule behind the calls is not given here.
Assays:
microRNA 21 [1] = assay: Inhibition of miR-21 RNA (unknown origin) in HeLa cells harboring luciferase gene assessed as increase in luminescence at 10 uM after 48 hrs by Bright-glo luciferase assay relative to DMSO; assay type: cell-based
Summary of the method: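 HeLa-miR21-Luc stable reporter cells treated at 10 µM for 48 h. Luminescence normalized to cell viability and expressed as fold change over DMSO control. Mean ± SD of at least three independent experiments.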

microRNA 21 [2] = assay: Inhibition of miR-21 RNA (unknown origin) in HeLa cells harboring luciferase gene after 48 hrs by Bright-glo luciferase assay; assay type: cell-based
Summary of the method: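 HeLa-miR21-Luc stable reporter cells treated across a concentration range, then Bright-Glo assay. Luciferase signal normalized first to cell viability, then to DMSO. Three independent experiments; EC50 from nonlinear regression fit.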

[3] = target: Luciferin 4-monooxygenase (Photinus pyralis) (UniProt P08659); assay: Inhibition of recombinant firefly luciferase activity assessed as reduction in luminescence at 10 uM by Bright-glo luciferase assay relative to control
Luciferin 4-monooxygenase (Photinus pyralis), sequence (P08659 whole entry): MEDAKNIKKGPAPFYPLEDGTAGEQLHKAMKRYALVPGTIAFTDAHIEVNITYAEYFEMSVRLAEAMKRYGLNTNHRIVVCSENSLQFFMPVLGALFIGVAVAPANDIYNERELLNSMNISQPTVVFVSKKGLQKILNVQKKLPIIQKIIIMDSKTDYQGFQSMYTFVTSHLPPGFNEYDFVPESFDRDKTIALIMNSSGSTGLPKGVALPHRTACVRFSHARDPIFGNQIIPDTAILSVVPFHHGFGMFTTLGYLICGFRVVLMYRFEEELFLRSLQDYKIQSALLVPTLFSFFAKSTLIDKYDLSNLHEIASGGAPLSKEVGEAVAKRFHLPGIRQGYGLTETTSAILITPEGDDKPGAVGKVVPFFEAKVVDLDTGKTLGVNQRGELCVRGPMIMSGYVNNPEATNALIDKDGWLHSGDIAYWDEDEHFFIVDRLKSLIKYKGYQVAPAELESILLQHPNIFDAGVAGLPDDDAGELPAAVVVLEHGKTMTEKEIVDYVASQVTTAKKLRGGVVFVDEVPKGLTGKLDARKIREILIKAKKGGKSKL

HeLa [4] = assay: Effect on non-miRNA pathway in human HeLa cells harboring psi-check empty vector assessed as increase in luminescence at 10 uM after 48 hrs by dual luciferase assay relative to control; assay type: functional
Summary of the method: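 HeLa cells transfected with psiCHECK-empty reporter (sequence not targeted by any known miRNA), then treated at 10 µM for 48 h. Dual luciferase assay; firefly signal normalized to Renilla, then to DMSO. Three independent experiments, mean ± SD; unpaired t-test.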

microRNA 122 [5] = assay: Inhibition of miR-122 RNA (unknown origin) in HuH7 cells harboring luciferase gene assessed as increase in luminescence at 10 uM after 48 hrs by dual luciferase assay relative to control; assay type: cell-based
Summary of the method: (§1)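 Huh7-miR122 stable reporter cells treated at 10 µM for 48 h; known miR-122 inhibitor as positive control. Dual luciferase assay; Renilla signal normalized to firefly, then to DMSO. Three independent experiments, mean ± SD; unpaired t-test.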

HeLa [6] = assay: Antiproliferative activity against human HeLa cells cell viability after 72 hrs by XTT assay; assay type: functional, cell-based
Summary of the method: (§2)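 Cells treated with a serial dilution of compound for 72 h; viability read by XTT assay.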

HeLa [7] = assay: Anticlonogenic activity against human HeLa cells assessed as reduction in colony formation after 2 weeks by crystal violet staining based microscopic method; assay type: functional, cell-based; conditions: 336 h
Summary of the method: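 HeLa cells suspended in low-melt agarose and exposed to a dilution series of compound for two weeks at 37 °C, then imaged.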

microRNA 21 [8] = assay: Inhibition of miR-21 RNA in human A549 cells assessed as reduction in matured miR-21 RNA at 10 uM after 48 hrs by RT-qPCR analysis relative to control
microRNA 21 [9] = assay: Inhibition of miR-21 RNA in human HeLa cells assessed as reduction in matured miR-21 RNA at 10 uM after 48 hrs by RT-qPCR analysis relative to control
microRNA 21 [10] = assay: Inhibition of pri-miR-21 RNA in human HeLa cells assessed as decrease in pri-miR-21 RNA level at 10 uM after 48 hrs by RT-qPCR method relative to control; assay type: cell-based
Summary of the method: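 HeLa cells treated at 10 µM for 48 h; primary miR-21 levels measured by RT-qPCR.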

microRNA 21 [11] = assay: Inhibition of miR-21 RNA in human SKOV3 cells assessed as reduction in matured miR-21 RNA at 10 uM after 48 hrs by RT-qPCR analysis relative to control
microRNA 21 [12] = assay: Inhibition of miR-21 RNA promoter (unknown origin) in HeLa cells expressing pGL4-miR21p assessed as decrease in miR-21 RNA promoter activity at 10 uM preincubated for 48 hrs followed by pGL4-miR21p transfection after 24 hrs by Bright-glo luciferase assay relative to DMSO; assay type: cell-based
microRNA 122 [13] = assay: Inhibition of miR-122 RNA (unknown origin) in HuH7 cells harboring luciferase gene assessed as reduction in luminescence at 10 uM after 48 hrs by dual luciferase assay relative to control; assay type: cell-based; summary of the method: as §1
HEK293 = assay: Antiproliferative activity against human HEK293 cells cell viability after 72 hrs by XTT assay; assay type: cell-based; conditions: hek293, 72 h; summary of the method: as §2
HeLa [14] = assay: Induction of apoptosis in human HeLa cells assessed as increase in caspase 3/7 activity at 10 uM after 24 hrs by caspase3/7 activity assay; assay type: functional
Summary of the method: (§3)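 HeLa cells treated for 24 h, then caspase-3/7 activity assay.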

microRNA 21 [15] = assay: Binding affinity to pre-miR-21 RNA (unknown origin) assessed as melting temperature by UV spectroscopic analysis (reference value: 56 degC); assay type: nucleic-acid assay
HeLa [16] = assay: Induction of apoptosis in human HeLa cells assessed as increase in caspase 3/7 activity at 50 uM after 24 hrs by caspase3/7 activity assay relative to control; assay type: functional; summary of the method: as §3
[17] = target: Luciferin 4-monooxygenase (Photinus pyralis) (UniProt P08659); assay: Inhibition of recombinant firefly luciferase activity assessed as reduction in luminescence at 10 uM by Bright-glo luciferase assay

Compound: N#Cc1ccc(OCC(=O)Nc2ccc(-c3nc4cc(Cl)ccc4o3)cc2)cc1
- fold change (FC) (microRNA 21 [1]): 2.08

Compound: O=C(COc1ccccc1)Nc1ccc(-c2nc3ccccc3o2)cc1
- fold change (FC) (microRNA 21 [1]): 1.47

Compound: COc1ccc(NCC(=O)Nc2ccc(-c3nc4cc(Cl)ccc4o3)cc2)cc1
- fold change (FC) (microRNA 21 [1]): 0.14

Compound: O=C(COc1ccc(-c2ccccc2)cc1)Nc1ccc(-c2nc3cc(Cl)ccc3o2)cc1
- fold change (FC) (microRNA 21 [1]): 2.64

Compound: COc1cccc(OCC(=O)Nc2ccc(-c3nc4cc(Cl)ccc4o3)cc2)c1
- EC50 (microRNA 21 [2]): 4.7 µM
- inhibition (microRNA 21 [2]): Dose-dependent effect
- inhibition [3]: 44%
- fold change (FC) (microRNA 21 [1]): 5.37
- fold change (FC) (HeLa [4]): 1.5 - 1.8

Compound: O=C(COc1ccccc1)Nc1ccc2cc(-c3nc4cc(Cl)ccc4o3)ccc2c1
- fold change (FC) (microRNA 21 [1]): 1.3

Compound: O=S(=O)(c1ccc2c(c1)CCCN2)N1CCC[C@H]2CCCC[C@@H]21
- fold change (FC) (microRNA 122 [5]): > 3.5

Compound: O=C(COc1ccccc1)Nc1cccc(-c2nc3cc(Cl)ccc3o2)c1
- fold change (FC) (microRNA 21 [1]): 2.14

Compound: COc1ccc(OCC(=O)Nc2cccc(-c3nc4ccccc4o3)c2)cc1
- fold change (FC) (microRNA 21 [1]): 4.73

Compound: Cc1cc(OCC(=O)Nc2ccc(-c3nc4cc(Cl)ccc4o3)cc2)ccc1C(C)C
- fold change (FC) (microRNA 21 [1]): 2.23

Compound: O=C(COc1ccc(F)cc1)Nc1ccc(-c2nc3cc(Cl)ccc3o2)cc1
- fold change (FC) (microRNA 21 [1]): 2.86

Compound: COc1ccc(OCC(=O)Nc2cccc(-c3nc4cc(Cl)ccc4o3)c2)cc1
- fold change (FC) (microRNA 21 [1]): 3.19

Compound: COc1ccc(OCC(=O)Nc2ccc(-c3nc4cc(Br)ccc4o3)cc2)cc1
- EC50 (microRNA 21 [2]): 6.4 µM
- inhibition (microRNA 21 [2]): Dose-dependent effect
- inhibition [3]: 38%
- fold change (FC) (microRNA 21 [1]): 6.19
- fold change (FC) (HeLa [4]): 1.5 - 1.8

Compound: COc1ccc(OCC(=O)Nc2ccc(-c3nc4cc(Cl)ccc4[nH]3)cc2)cc1
- fold change (FC) (microRNA 21 [1]): 1.6

Compound: COc1ccc(SCC(=O)Nc2ccc(-c3nc4cc(Cl)ccc4o3)cc2)cc1
- fold change (FC) (microRNA 21 [1]): 2.64

Compound: COc1ccc(OCC(=O)Nc2ccc(-c3nc4cc(Cl)ccc4o3)cc2)cc1
- IC50 (HeLa [6]): > 50 µM
- EC50 (HeLa [7]): 7.3 µM
- EC50 (microRNA 21 [2]): 6.7 µM
- inhibition (microRNA 21 [2]): Dose-dependent effect
- inhibition (microRNA 21 [8]): 33%
- inhibition [3]: inactive
- inhibition (microRNA 21 [9]): 57%
- inhibition (microRNA 21 [10]): 79%
- inhibition (microRNA 21 [11]): 31%
- fold change (FC) (microRNA 21 [1]): 4.87
- inhibition (microRNA 21 [12]): 78%
- fold change (FC) (microRNA 122 [13]): 0.2
- Activity (HeLa [4]): inactive
- Activity (HEK293): Non-Toxic
- Activity (HeLa [14]): 50%
- Tm (microRNA 21 [15]): 56.2 °C
- fold change (FC) (HeLa [16]): 2

Compound: COc1ccc(OCC(=O)Nc2ccc(-c3nc4ccccc4s3)cc2)cc1
- fold change (FC) (microRNA 21 [1]): 1.56

Compound: COc1ccc(OCC(=O)Nc2ccc(-c3nc4ncccc4o3)cc2)cc1
- fold change (FC) (microRNA 21 [1]): 2.25

Compound: COc1ccc(OCC(=O)Nc2ccc(-c3nc4cc(-c5ccccc5)ccc4o3)cc2)cc1
- EC50 (microRNA 21 [2]): 3.5 µM
- inhibition (microRNA 21 [2]): Dose-dependent effect
- inhibition [3]: 27%
- fold change (FC) (microRNA 21 [1]): 7.87
- fold change (FC) (HeLa [4]): 1.5 - 1.8

Compound: COc1ccc(OC(=O)Nc2ccc(-c3nc4cc(Cl)ccc4o3)cc2)cc1
- fold change (FC) (microRNA 21 [1]): 3.48

Compound: O=C(COc1ccccc1)Nc1ccc(-c2nc3cc(Cl)ccc3o2)cc1
- fold change (FC) (microRNA 21 [1]): 2.87

Compound: O=C(COc1ccc([N+](=O)[O-])cc1)Nc1ccc(-c2nc3cc(Cl)ccc3o2)cc1
- fold change (FC) (microRNA 21 [1]): 3.58

Compound: O=C(O)c1cccc(-c2noc(-c3ccccc3F)n2)c1 [ATALUREN]
- fold change (FC) (HeLa [4]): 1.5 - 1.8
- inhibition [17]: 94%

Compound: O=C(Nc1ccc(-c2nc3cc(Cl)ccc3o2)cc1)Oc1ccccc1
- fold change (FC) (microRNA 21 [1]): 3.86

Compound: O=C(COc1ccccc1)Nc1ccc(-c2nc3ccc(Cl)cc3o2)cc1
- fold change (FC) (microRNA 21 [1]): 2.65

Compound: COc1ccc(OCC(=O)Nc2ccc(-c3nc4ccc(Cl)cc4o3)cc2)cc1
- fold change (FC) (microRNA 21 [1]): 3.32

Compound: COc1ccc(OCC(=O)Nc2nc3ccc(-c4nc5cc(Cl)ccc5o4)cc3s2)cc1
- fold change (FC) (microRNA 21 [1]): 0.03

Compound: COc1ccc(OCC(=O)N(C)c2ccc(-c3nc4cc(Cl)ccc4o3)cc2)cc1
- fold change (FC) (microRNA 21 [1]): 0.88

Compound: C#CCN(C(=O)COc1ccc(OC)cc1)c1ccc(-c2nc3cc(Cl)ccc3o2)cc1
- fold change (FC) (microRNA 21 [1]): 1.61

Compound: O=C(COc1ccccc1I)Nc1ccc(-c2nc3ccccc3o2)cc1
- fold change (FC) (microRNA 21 [1]): 1.53

Compound: O=C(COc1ccccc1)Nc1ccc(-c2nc3cc(F)ccc3o2)cc1
- fold change (FC) (microRNA 21 [1]): 1.58

Compound: O=C(COc1ccccc1)Nc1ccc(-c2nc3ccccc3s2)cc1
- fold change (FC) (microRNA 21 [1]): 1.68

Compound: O=C(COc1ccccc1)Nc1cccc(-c2nc3ccccc3o2)c1
- fold change (FC) (microRNA 21 [1]): 1.75

Compound: COc1ccc(OCC(=O)Nc2ccc(-c3nc4cc(F)ccc4o3)cc2)cc1
- fold change (FC) (microRNA 21 [1]): 2.14

Compound: O=C(COc1ccccc1)Nc1ccc(-c2nc3cc(Cl)ccc3[nH]2)cc1
- fold change (FC) (microRNA 21 [1]): 0.41

Compound: COc1ccc(OCC(=O)Nc2ccc(-c3nc4ccccc4o3)cc2)cc1
- fold change (FC) (microRNA 21 [1]): 0.27

Compound: O=C(COc1ccccc1I)Nc1ccc(-c2nc3ccccc3s2)cc1
- fold change (FC) (microRNA 21 [1]): 1.55

— ChEMBL document CHEMBL4385631, “Small molecule inhibition of microRNA-21 expression reduces cell viability and microtumor formation” (Bioorg Med Chem, 2019)
